For data set [1] the following is noted: cited from earlier work.
Data set [2] in a line: Cell-free aggregation assay. The following applies: for Detected CAC: critical aggregation concentration, 1× HBSS, 20 mM HEPES, pH 7.2; for aggregator / non-aggregator in aggregation assay: real time dose responses. It counts as physicochemical. Put shortly:
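Assay buffer (1× HBSS, 20 mM HEPES, pH 7.2) was equilibrated in wells of the RWG reader for 1 h. After a 2 min baseline, a compound dilution series (from DMSO stocks, maximum 1‰ final DMSO) was added and wavelength shift was recorded for 1 h. A DMSO range set the background. Responses at a fixed time were plotted against concentration to give the CAC. Each assay was run at least three times.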

The target in another data set is Muscarinic M3 receptor (Homo sapiens, UniProt P20309). Put plainly: DMR desensitization assay, M3. Particulars: HT-29 cells; active compounds at concentrations above 50 μM. It counts as cell-based.
Sequence of Muscarinic M3 receptor (P20309 whole entry): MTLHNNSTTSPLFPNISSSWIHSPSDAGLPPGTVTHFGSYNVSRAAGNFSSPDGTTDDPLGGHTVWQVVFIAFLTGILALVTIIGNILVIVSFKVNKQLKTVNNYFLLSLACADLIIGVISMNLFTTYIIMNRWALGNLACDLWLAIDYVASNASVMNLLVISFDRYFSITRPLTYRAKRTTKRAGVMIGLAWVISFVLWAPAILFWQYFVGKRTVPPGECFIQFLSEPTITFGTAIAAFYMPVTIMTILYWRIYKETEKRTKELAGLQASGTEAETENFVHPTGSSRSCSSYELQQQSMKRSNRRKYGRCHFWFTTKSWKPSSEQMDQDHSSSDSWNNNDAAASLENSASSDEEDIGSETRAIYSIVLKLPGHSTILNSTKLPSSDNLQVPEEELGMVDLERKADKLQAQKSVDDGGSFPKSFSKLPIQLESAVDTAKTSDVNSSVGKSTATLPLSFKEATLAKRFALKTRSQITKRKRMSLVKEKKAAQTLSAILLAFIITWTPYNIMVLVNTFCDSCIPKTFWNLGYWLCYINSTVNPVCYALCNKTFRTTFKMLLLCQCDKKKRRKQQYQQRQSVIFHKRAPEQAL
The test system of a further data set is HT-29 cells. The data set is described as follows: DMR agonism assay. It counts as cell-based, Human. An outline of the steps:
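HT-29 cells were grown in McCoy's 5A with 10% FBS at 37 °C/5% CO2. They were seeded on RWG biosensor plates for ~24 h to form a monolayer, washed, and held 1 h in HBSS/20 mM HEPES pH 7.2, or in the same buffer with tween-80 for detergent runs. After a 2 min baseline, test compound was added and DMR was monitored for 1 h. The background-corrected maximal amplitude was used. Two independent runs, each at least in duplicate (n = 4).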

Data on seven compounds can be found in paper PMC9075791 (RSC Advances, 2019).

SMILES strings stand for the structures.

For the compound `COc1cc(/C=C/C(=O)CC(=O)/C=C/c2ccc(O)c(OC)c2)ccc1O` [Curcumin], in data set [1], the “Literature CAC detected by DLS” value is 17 ([ref. 16]) μM. In data set [2], the “Detected CAC” value turned out to be 9.6 µM and the “aggregator / non-aggregator in aggregation assay” value was “aggregator”. Besides, the “inhibition of the DMR response of acetylcholine against muscarinic M3 receptor” value at Muscarinic M3 receptor is “did not inhibit”. In addition, the “DMR response (in words)” value with HT-29 cells (to its solubility limit) is “barely triggered any cellular mass redistributions”.
For the compound `COc1cc(O)c2c(c1)C(=O)c1cc(C)cc(O)c1C2=O` [Physcion], the “Literature CAC detected by DLS” value in data set [1] was 0.32 ([ref. 16]) μM. In addition, the “Detected CAC” value in data set [2] is recorded as “Undetected”.
For the compound `O=c1cc(-c2ccc(O)c(O)c2)oc2cc(O)cc(O)c12` [Luteolin], the “Literature CAC detected by DLS” value in data set [1] was <50 ([ref. 12]) μM. In data set [2], the “Detected CAC” value turned out to be 1.6 µM.
As to `O=c1c(O)c(-c2ccc(O)c(O)c2)oc2cc(O)cc(O)c12` [Quercetin], the “Detected CAC” value in data set [2] came out at 5.7 µM. At Muscarinic M3 receptor, the “inhibition of the DMR response of acetylcholine against muscarinic M3 receptor” value is listed as “false inhibited”. Also, the DMR response result in the data set with HT-29 cells (at 100 μM) was “less than 100 pm”.
For `COc1cc(C2Oc3cc([C@H]4Oc5cc(O)cc(O)c5C(=O)[C@@H]4O)ccc3OC2CO)ccc1O` (some centres unmarked) [Silybin], in data set [1], the “Literature CAC detected by DLS” value is 0.47 ([ref. 16]) μM. Besides, the “Detected CAC” value in data set [2] is 25.2 µM.
As for `O=C(O)c1cccnc1` [Nicotinic acid], in data set [2], the “aggregator / non-aggregator in aggregation assay” value is recorded as “non-aggregator”.
Take `O=c1c(-c2ccc(O)cc2)coc2cc(O)cc(O)c12` [Genistein]: in data set [1], the “Literature CAC detected by DLS” value was <75 ([ref. 12]) μM. Besides, the “Detected CAC” value in data set [2] turned out to be 42.8 µM.
